Measured values published in ChEMBL document CHEMBL2034932, “2-Anilino-4-(benzimidazol-2-yl)pyrimidines--a multikinase inhibitor scaffold with antiproliferative activity toward cancer cell lines” (Eur J Med Chem, 2012).
Structures can show the parent of a compound that is named as a salt.

Assays:
TK-10 = assay: Antiproliferative activity against human TK10 cells after 48 hrs by SRB assay; assay type: functional; conditions: TK-10, 48 h
How it was run: (§1)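 Run in the NCI screen of about 60 human tumour cell lines. Cells were exposed to compound for 48 h at five concentrations from 10^-8 to 10^-4 M, then fixed and stained for protein with sulforhodamine B. Absorbance was read at 515 nm. Percent growth was calculated from time-zero, untreated-control and treated readings, and replicate experiments were averaged.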

MCF7 = assay: Antiproliferative activity against human MCF7 cells after 48 hrs by SRB assay; assay type: functional; conditions: MCF7, 48 h; how it was run: as §1
SW-620 = assay: Antiproliferative activity against human SW620 cells after 48 hrs by SRB assay; assay type: functional; conditions: SW-620, 48 h; how it was run: as §1
Aurora kinase B = Aurora kinase B (Homo sapiens, UniProt Q96GD4); assay: Inhibition of recombinant Aurora B using tetra(LRRWSLG) as substrate assessed as inhibition of [33P]Phosphate incorporation into substrate after 80 mins by scintillation counting
UACC-257 = assay: Antiproliferative activity against human UACC257 cells after 48 hrs by SRB assay; assay type: functional; conditions: UACC-257, 48 h; how it was run: as §1
HT-29 = assay: Antiproliferative activity against human HT-29 cells after 48 hrs by SRB assay; assay type: functional; conditions: HT-29, 48 h; how it was run: as §1
SNB-19 = assay: Antiproliferative activity against human SNB19 cells after 48 hrs by SRB assay; assay type: functional; conditions: SNB-19, 48 h; how it was run: as §1
[1] = biological target: RAC-alpha serine/threonine-protein kinase (Homo sapiens, UniProt P31749); assay: Inhibition of recombinant AKT1 using GSK3 as substrate assessed as inhibition of [33P]Phosphate incorporation into substrate after 80 mins by scintillation counting
How it was run: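 Recombinant AKT1 was assayed radiometrically with [33P]-ATP (about 5×10^5 cpm/well) and GSK3(14-27) substrate at 2000 ng/50 µL. Buffer was 60 mM HEPES-NaOH pH 7.5 with 3 mM MgCl2 and 3 mM MnCl2, and compound was added in 10% DMSO. After 80 min at 30 °C the reaction was stopped with 2% phosphoric acid, washed with 0.9% NaCl and 33P incorporation counted by scintillation.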

CAKI-1 = assay: Antiproliferative activity against human CAKI-1 cells after 48 hrs by SRB assay; assay type: functional; conditions: CAKI-1, 48 h; how it was run: as §1
OVCAR-3 = assay: Antiproliferative activity against human OVCAR3 cells after 48 hrs by SRB assay; assay type: functional; conditions: OVCAR-3, 48 h; how it was run: as §1
MDA-MB-435 = assay: Antiproliferative activity against human MDA-MB-435 cells after 48 hrs by SRB assay; assay type: functional; conditions: MDA-MB-435, 48 h; how it was run: as §1
[2] = biological target: Serine/threonine-protein kinase PLK1 (Homo sapiens, UniProt P53350); assay: Inhibition of recombinant PLK1 using RBERCHKtide as substrate assessed as inhibition of [33P]Phosphate incorporation into substrate after 80 mins by scintillation counting
How it was run: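 PLK1 (recombinant) was phosphorylating RBER-CHKtide at 2000 ng/50 µL with [33P]-ATP (about 5×10^5 cpm/well). Buffer was 60 mM HEPES-NaOH pH 7.5 with 3 mM MgCl2 and 3 mM MnCl2. After 80 min at 30 °C, 2% phosphoric acid stopped the reaction and wells were washed with saline. Incorporated 33P was counted, with residual activity relative to enzyme-free and inhibitor-free controls.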

EKVX = assay: Antiproliferative activity against human EKVX cells after 48 hrs by SRB assay; assay type: functional; how it was run: as §1
Focal adhesion kinase 1 = Focal adhesion kinase 1 (Homo sapiens, UniProt Q05397); assay: Inhibition of recombinant FAK using poly(Glu,Tyr)4 as substrate assessed as inhibition of [33P]Phosphate incorporation into substrate after 80 mins by scintillation counting
Chain of Focal adhesion kinase 1 (Q05397 whole entry): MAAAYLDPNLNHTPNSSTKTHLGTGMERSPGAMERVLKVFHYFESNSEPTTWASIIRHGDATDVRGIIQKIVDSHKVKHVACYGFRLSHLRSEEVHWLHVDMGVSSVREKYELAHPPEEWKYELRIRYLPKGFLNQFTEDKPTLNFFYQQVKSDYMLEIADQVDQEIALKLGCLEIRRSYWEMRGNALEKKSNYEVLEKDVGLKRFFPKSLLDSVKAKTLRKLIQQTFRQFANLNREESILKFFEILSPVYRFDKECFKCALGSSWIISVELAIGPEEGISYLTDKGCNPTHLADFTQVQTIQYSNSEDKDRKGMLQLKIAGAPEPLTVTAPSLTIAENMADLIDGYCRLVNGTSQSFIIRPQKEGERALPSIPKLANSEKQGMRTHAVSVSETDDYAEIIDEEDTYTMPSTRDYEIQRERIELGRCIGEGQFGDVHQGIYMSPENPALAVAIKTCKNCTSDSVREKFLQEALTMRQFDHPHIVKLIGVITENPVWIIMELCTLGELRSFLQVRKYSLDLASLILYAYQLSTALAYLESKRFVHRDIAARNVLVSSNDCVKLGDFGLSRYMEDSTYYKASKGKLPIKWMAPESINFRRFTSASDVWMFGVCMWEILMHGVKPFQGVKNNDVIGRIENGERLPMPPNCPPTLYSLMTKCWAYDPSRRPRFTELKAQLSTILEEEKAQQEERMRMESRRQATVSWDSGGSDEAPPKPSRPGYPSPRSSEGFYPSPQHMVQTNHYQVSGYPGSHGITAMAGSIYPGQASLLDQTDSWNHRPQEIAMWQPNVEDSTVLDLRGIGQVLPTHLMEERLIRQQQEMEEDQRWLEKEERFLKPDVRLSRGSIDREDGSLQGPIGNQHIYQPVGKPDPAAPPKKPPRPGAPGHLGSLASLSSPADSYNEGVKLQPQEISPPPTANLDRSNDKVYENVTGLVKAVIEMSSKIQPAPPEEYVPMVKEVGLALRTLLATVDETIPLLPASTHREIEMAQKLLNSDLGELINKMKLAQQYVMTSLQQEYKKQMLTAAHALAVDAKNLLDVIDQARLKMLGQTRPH

Chain of Aurora kinase B (Q96GD4 whole entry): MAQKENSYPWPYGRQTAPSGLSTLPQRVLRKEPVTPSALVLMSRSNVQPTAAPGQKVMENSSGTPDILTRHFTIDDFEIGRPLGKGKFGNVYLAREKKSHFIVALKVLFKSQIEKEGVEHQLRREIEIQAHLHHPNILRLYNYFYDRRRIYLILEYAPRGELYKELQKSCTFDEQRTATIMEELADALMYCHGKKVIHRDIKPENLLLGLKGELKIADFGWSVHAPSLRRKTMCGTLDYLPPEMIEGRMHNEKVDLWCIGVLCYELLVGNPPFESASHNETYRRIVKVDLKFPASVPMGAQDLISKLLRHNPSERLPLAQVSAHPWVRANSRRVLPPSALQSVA
Chain of RAC-alpha serine/threonine-protein kinase (P31749 whole entry): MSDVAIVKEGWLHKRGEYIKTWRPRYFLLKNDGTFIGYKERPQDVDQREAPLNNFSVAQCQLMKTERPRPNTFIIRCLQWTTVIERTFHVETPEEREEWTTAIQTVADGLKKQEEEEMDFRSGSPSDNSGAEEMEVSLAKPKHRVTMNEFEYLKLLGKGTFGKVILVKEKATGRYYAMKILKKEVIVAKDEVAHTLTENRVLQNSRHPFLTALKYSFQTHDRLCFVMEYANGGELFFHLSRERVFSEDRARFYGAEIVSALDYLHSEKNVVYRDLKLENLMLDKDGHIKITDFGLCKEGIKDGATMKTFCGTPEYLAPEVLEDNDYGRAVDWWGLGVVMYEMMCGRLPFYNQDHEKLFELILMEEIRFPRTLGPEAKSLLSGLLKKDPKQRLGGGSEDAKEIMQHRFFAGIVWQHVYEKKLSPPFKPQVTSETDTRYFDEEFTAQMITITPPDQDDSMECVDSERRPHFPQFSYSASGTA
Chain of Serine/threonine-protein kinase PLK1 (P53350 whole entry): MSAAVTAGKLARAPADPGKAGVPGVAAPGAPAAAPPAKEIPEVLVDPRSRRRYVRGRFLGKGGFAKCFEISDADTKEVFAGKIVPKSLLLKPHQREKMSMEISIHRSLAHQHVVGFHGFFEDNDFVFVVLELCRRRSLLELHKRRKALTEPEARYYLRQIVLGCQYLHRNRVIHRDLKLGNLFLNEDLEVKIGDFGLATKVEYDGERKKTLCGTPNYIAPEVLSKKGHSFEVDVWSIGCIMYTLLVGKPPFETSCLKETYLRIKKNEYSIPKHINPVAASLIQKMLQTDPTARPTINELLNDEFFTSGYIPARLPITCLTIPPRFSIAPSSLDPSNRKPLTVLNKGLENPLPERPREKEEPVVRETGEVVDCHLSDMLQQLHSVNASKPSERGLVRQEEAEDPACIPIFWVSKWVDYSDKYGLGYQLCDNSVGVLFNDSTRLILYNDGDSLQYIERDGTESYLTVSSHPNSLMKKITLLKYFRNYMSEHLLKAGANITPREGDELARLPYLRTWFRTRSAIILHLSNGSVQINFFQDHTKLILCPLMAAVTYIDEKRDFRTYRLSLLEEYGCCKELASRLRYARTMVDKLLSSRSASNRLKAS

Row | Compound | GI50 (TK-10) [µM] | GI50 (MCF7) [nM] | GI50 (SW-620) [nM] | IC50 (Aurora kinase B) [µM] | GI50 (UACC-257) [µM] | GI50 (HT-29) [µM] | GI50 (SNB-19) [µM] | IC50 [1] [µM] | GI50 (CAKI-1) [nM] | GI50 (OVCAR-3) [nM] | GI50 (MDA-MB-435) [nM] | IC50 [2] [nM] | GI50 (EKVX) [µM] | IC50 (Focal adhesion kinase 1) [nM]
1 | COc1ccc(Nc2nccc(-c3nc4ccccc4n3C)n2)cc1O | 26 | 470 | 620 | 6 | 5.5 | 27 | 10 | > 100 | 860 | 930 | 190 | 1200 | 17 | –
2 | CNC(=O)c1cc(Oc2ccc(NC(=O)Nc3ccc(Cl)c(C(F)(F)F)c3)cc2)ccn1 [SORAFENIB TOSYLATE] | 5 | 2500 | 3200 | – | 2 | 2.5 | 3.2 | – | 3200 | 3200 | 2000 | – | 2.5 | –
3 | COc1ccc(Nc2ncc3c(n2)-c2ccccc2NC(=O)C3)cc1O | 4.1 | 790 | 440 | 3 | 19 | 3.4 | 21 | > 100 | 150 | 550 | 200 | – | 4.1 | 640
